Compounds with a hit are over-represented: about 3% of the library has one in this group of screens.
NR3A LBD binder = binders of NR3A ligand-binding domain, primary screen, biophysical, differential scanning fluorimetry, uHTS; Glutamate receptor ionotropic, NMDA 3A (GRIN3A) ligand-binding domain; NR3A LBD differential scanning fluorimetry, Tm shift; 0% = protein alone, 100% = glycine-bound protein; Tm shift relative to glycine control, % at 25 µM; hit rate 2.5% among 340,000;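 active means melting temperature shift of at least 10% of the positive control shift, at one fixed dose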
NPR2 activator = human GC-B receptor activators, primary screen, HEK293 GC-B cells, cGMP TR-FRET, EC30 CNP; Atrial natriuretic peptide receptor 2 (Homo sapiens), P20594; 0% at EC30 CNP, 100% saturating CNP; hit rate 0.11% among 370,000; activation, % at 10 µM;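 active means activation at 10 µM reaching about 35% in either raw or pattern-adjusted values, limit read from the data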
Target sequence (P20594 whole entry, looked up): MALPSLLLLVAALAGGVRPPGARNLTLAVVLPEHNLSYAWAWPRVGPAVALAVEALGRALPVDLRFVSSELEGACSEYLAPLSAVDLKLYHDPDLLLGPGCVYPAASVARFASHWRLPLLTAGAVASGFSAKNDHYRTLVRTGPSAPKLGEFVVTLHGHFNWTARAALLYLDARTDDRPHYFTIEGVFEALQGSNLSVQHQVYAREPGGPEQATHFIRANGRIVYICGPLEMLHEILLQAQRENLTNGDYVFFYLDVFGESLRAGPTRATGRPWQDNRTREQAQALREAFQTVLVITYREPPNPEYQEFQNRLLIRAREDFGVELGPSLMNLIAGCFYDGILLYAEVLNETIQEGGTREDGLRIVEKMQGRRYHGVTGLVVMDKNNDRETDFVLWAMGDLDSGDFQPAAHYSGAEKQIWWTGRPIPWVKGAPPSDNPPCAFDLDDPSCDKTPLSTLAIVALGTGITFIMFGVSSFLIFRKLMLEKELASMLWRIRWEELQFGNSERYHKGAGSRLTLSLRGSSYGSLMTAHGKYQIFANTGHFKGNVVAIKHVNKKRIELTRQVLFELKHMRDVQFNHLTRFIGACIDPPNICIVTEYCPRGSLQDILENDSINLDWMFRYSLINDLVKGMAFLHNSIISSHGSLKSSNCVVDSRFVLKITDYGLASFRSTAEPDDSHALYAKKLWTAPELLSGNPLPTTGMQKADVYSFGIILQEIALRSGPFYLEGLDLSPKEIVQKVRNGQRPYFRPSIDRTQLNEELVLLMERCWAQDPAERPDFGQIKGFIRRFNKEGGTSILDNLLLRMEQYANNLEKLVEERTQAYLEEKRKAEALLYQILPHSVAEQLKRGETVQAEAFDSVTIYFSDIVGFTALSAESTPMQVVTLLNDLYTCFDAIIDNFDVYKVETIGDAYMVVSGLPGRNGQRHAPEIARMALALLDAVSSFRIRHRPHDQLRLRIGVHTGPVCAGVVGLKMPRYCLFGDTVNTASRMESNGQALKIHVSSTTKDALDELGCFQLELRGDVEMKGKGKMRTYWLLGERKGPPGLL
Hep lipid drop = inhibitors of hepatocyte lipid droplet formation, primary screen, imaging, high-throughput imaging, BODIPY stain; AML12 mouse hepatocytes, oleate lipid droplets; AID 1656, 2009; hit rate 0.4% among 240,000; inhibition, % at 6.5 µM;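 active means lipid droplet intensity inhibited by at least 50%, with more than 500 cells counted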
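Technique: fluorescence imaging, 20x objective, two fields per well / Assay system: AML12 hepatocytes (mouse) / Measure: % inhibition of lipid droplet signal / Doses: 6.5 µM single-point dosing / Incubation: overnight exposure / Reagent: 100 µM oleic acid challenge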
aDG glyco act = activators of alpha-DG glycosylation, primary screen, uHTS, Pro5-aDG cells, AlphaScreen; alpha-DG glycosylation AlphaScreen (IIH6); 0% Pro5, 100% B10-LARGE cell signal; activation, % at 10 µM; hit rate 0.22% among 360,000;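 active means activation of at least 8% versus controls, or a plate z-score of at least 8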;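 further: Pro5 are CHO cells carrying HIG-tagged alpha-DG that lacks glycosylation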
NPR1 activator = GC-A stimulated cGMP production enhancers – HEK293 GC-A cells, cGMP TR-FRET, EC30 ANP, primary screen | AID 1671463, 2021 | hit rate 0.14% among 370,000 | activation, % at 10 µM | 0% at EC30 ANP, 100% saturating ANP; in the data active means activation above about 40%
GASC-1 inh = inhibitors of GASC-1 histone demethylase, primary screen, biochemical, fluorescence, DELFIA europium. Lysine-specific demethylase 4C (Homo sapiens), Q9H3R0. GST-JMJD2C(1-420) H3K9me3 demethylation. inhibition, % at 2.35 µM. hit rate 0.069% among 330,000. AID 2099, 2009;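 active means more than half of a compound's replicate wells show inhibition beyond 50%, single wells judged on their own value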;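 further: signal counts dimethyl H3K9 product captured on neutravidin plate; 0% = median of DMSO wells and 100% = 0.3 times that DMSO median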
* marks the source's active call; other numbers are inactive results; / = not tested or not shown.

SMILES	NR3A LBD binder	NPR2 activator	Hep lipid drop	aDG glyco act	NPR1 activator	GASC-1 inh
COc1cc(OC)c(NC(=O)c2cc3ccccc3cc2O)cc1Cl	26.1*	1.7	/	-0.1	6.5	/
O=S(=O)(c1ccc(NC(=S)NCCC(c2ccccc2)c2ccccc2)cc1)N1CCOCC1	16.5*	5.2	-16.6	1.5	-1.7	4.9
CC(=O)c1cccc(NC(=O)c2cc(=O)[nH]c3ccccc23)c1	-5.7	-0.1	-12.4	0.2	1.3	-6.6
Cc1ccccc1C(=O)N(C)[C@H]1C[C@H]2c3[nH]c4c(-c5ccc6c(c5)OCO6)cccc4c3CCN2C[C@H]1[C@H](C)O	/	-10.7	/	/	-5.5	/
COc1cccc(C2C3=C(N=c4s/c(=C\c5ccc(O)cc5)c(=O)n42)c2ccccc2CC3)c1OC (stereo not drawn)	-14.2	-0.2	20.4	-0.7	-4.6	-3.7
O=C(O)c1ccc(C2NCC(c3ccccc3Cl)c3c2[nH]c2ccccc32)cc1 (stereo not drawn)	-0.8	0.0	/	0.1	54.0*	3.2
CCCC1CCC2(CC1)CCC2OC(=S)Nc1ccc(I)cc1 (stereo not drawn)	/	-0.1	/	/	-1.4	/
O=C(CNS(=O)(=O)c1cccc(Cl)c1)Nc1ccc(-c2nc3ccccc3s2)cc1	23.2*	-1.6	-5.5	0.2	-1.4	-8.9
Cc1cccc(C)c1NC(=O)CN1N=NC2C(=O)N(c3cccc(Cl)c3)C(=O)C21 (stereo not drawn)	18.0*	-0.8	-2.9	-0.2	3.0	-3.0
COC(=O)CNC(c1ccccc1)c1cc(Br)ccc1NS(=O)(=O)c1ccc(C)cc1 (stereo not drawn)	16.0*	-15.0	-33.9	0.3	-21.5	-4.2
CNC(=O)NC(=O)CSc1nc(-c2cccs2)c(C#N)c(=O)[nH]1	-0.5	23.3	-4.4	0.1	45.4*	-3.6
C=CCn1c(C)cc(C(=O)CSc2nc3ccccc3[nH]2)c1C	2.0	1.1	/	3.0	2.4	8.7
CCc1cc(-c2n[nH]c(C)c2-c2ccccc2Cl)c(O)cc1OC	13.2*	1.8	-0.4	0.0	-6.0	-16.6
O=C(NCCc1ccc(Cl)cc1)Nc1cccc(Cl)c1	20.5*	-8.8	/	0.1	-1.7	-19.7
Cc1nc(NC(=O)c2ccco2)sc1C(=O)O	1.4	-1.5	-0.3	-0.1	2.7	23.4
Cc1cc(Br)c2nc(-c3ccc(Cl)cc3)c(Cc3cccc(Cl)c3)n2c1	/	-2.0	/	/	-1.1	/
Cc1cccc(NC(=O)c2cc(-c3cc(C)ccc3O)n[nH]2)c1	30.0*	-2.0	15.7	0.0	-1.8	3.4
Cc1ccc(S(=O)(=O)N(CCC(=O)O)c2ccccc2)cc1	15.3*	9.0	-0.1	0.1	-2.4	4.3
O=C(Nc1nc2c(F)cc(F)cc2s1)C1CC1	-1.4	-1.9	4.0	0.0	66.9*	-19.1
CS(=O)(=O)c1ccc(C(=O)OCC(=O)NC(=O)C2COc3ccccc3O2)cc1[N+](=O)[O-] (stereo not drawn)	-1.9	7.0	/	0.1	14.4	-2.8
COC(=O)[C@H](Cc1ccccc1)NC(=O)NCC1CCCO1 (stereo partly drawn)	14.2*	4.1	/	-0.3	-3.5	0.7
COC(=O)C1CN(Cc2cn(CCOC(C)=O)nn2)CCS(=O)(=O)N1Cc1ccccc1 (stereo not drawn)	/	-1.1	/	/	4.4	/
Cc1ccc([C@@H]2[C@@H]3C(=O)N(c4ccccc4)C(=O)[C@@H]3[C@]3(C)C(=O)N(Cc4ccc(-c5ccccc5)cc4)CC(=O)N23)o1	-3.0	0.3	-0.7	-0.2	49.1*	-13.4
COc1ccc(S(=O)(=O)Nc2ccccc2-c2nnn(CC(=O)Nc3ccccc3OC)n2)cc1	-3.1	-0.8	-2.9	1.5	4.3	1.1
O=C(NC(=S)Nc1cc(-c2nc3ccccc3[nH]2)ccc1Cl)c1ccc2c(c1)OCO2	18.2*	13.1	26.2	-0.2	10.2	15.8
SMILES	NR3A LBD binder	NPR2 activator	Hep lipid drop	aDG glyco act	NPR1 activator	GASC-1 inh
O=C(COc1ccccc1Br)N1CCN(C(=O)c2ccco2)CC1	-0.9	-1.6	-29.6	-0.3	4.5	2.1
O=C(N1CCCCC1)C12CC3CC(C1)CC(C(=O)N1CCCCC1)(C3)C2	21.1*	2.8	17.8	0.0	-0.1	1.5
O=C(/C=C/c1ccc(O)c(O)c1)c1ccccc1O	25.0*	-2.2	-0.8	-0.2	4.8	-18.2
O=C(Nc1nc(-c2ccccc2)cs1)C1CCCO1 (stereo not drawn)	2.1	-1.2	18.0	-0.2	8.3	-4.8
Cc1cccc(NC(=O)c2cc(-c3cc(C)c(C)cc3O)n[nH]2)c1	14.1*	-5.6	/	-0.1	-1.5	7.7
COc1cccc(C(=O)Nc2ccc(NC(=O)C(C)(C)C)cn2)c1	17.2*	-4.0	7.0	0.6	4.3	-4.0
COc1ccccc1OCC(=O)O	-0.2	3.4	16.0	0.2	-2.8	2.2
Oc1ccc(C[C@H]2CN([C@@H](Cc3ccc(O)cc3)CN3CCC[C@@H]3CN3C(=S)NC[C@@H]3Cc3ccccc3)C(=S)N2CC2CCCCCC2)cc1	/	2.5	/	1.4	-2.1	/
CN(C(=O)c1ccc(NC(=O)Cc2ccc(NC(=O)C3CCN(C(=O)c4ccccc4)CC3)cc2)cc1)C1CC1	-1.6	0.7	/	0.0	0.4	57.6*
CN(Cc1c(C(=O)N/N=C/c2cccc(F)c2)nnn1-c1nonc1N)c1ccccc1	36.8*	-3.4	-26.9	0.2	2.1	1.7
O=C(O)c1c(C(=O)O)c(-c2ccc(Br)cc2)n2c1CSC2	13.5*	-2.1	7.8	-0.1	1.3	-11.7
Cc1ccc(CNC(=O)C2CCN(C(=O)Nc3ccc(C)cc3)CC2)cc1	-2.5	-6.8	41.2	-0.2	1.6	-9.9
O=S1(=O)CC2c3ccccc3CN2CN1C1CCCC1 (stereo not drawn)	/	-4.6	/	/	-2.4	/
O=C(CC(C(=O)O)c1ccc(Cl)cc1)c1ccccc1 (stereo not drawn)	0.5	4.3	5.3	0.1	0.7	-2.3
COc1cc(C(=O)NCc2nc(C)cs2)ccc1OC1CCN(C(C)=O)CC1	11.7*	0.8	30.2	-0.1	0.1	-28.7
CCOP(=O)(OCC)/C(C#N)=C/c1ccc(-c2ccc(F)cc2F)o1	13.3*	2.3	-23.5	-0.2	13.7	11.3
CC(C)(C)C(=O)CN1C2=NCCCN2c2ccccc21	2.2	-5.0	-10.7	-0.1	-0.6	3.5
N#C/C(=C\c1ccc(OC(=O)c2cccs2)cc1)c1nc2ccccc2[nH]1	6.9	-6.2	7.7	-0.3	2.5	0.7
CCOC(=O)C1=CCN(S(=O)(=O)c2cccc(Cl)c2)C1c1ccc(Cl)c(Cl)c1 (stereo not drawn)	/	-2.9	/	/	-8.4	/
NC(=S)n1[nH]c(-c2ccc([N+](=O)[O-])cc2)c(N=Nc2ccccc2[N+](=O)[O-])c1=O	-2.2	1.8	-28.6	0.1	-12.5	/

Source: PubChem BioAssay
